Measured values reported in ChEMBL document CHEMBL1921722, “In vitro and in vivo evaluation of select kahalalide F analogs with antitumor and antifungal activities” (Bioorg Med Chem, 2011).
Converted amounts (≈) assume the structure as drawn. The source made the active and inactive calls.

Experiments:
[1] = system: Mycobacterium intracellulare; experiment: Antimicrobial activity against Mycobacterium intracellular ATCC 23068 after 5 days by MABA assay; assay type: functional, organism-based; conditions: ATCC 23068, 120 h
Method in brief: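 M. intracellulare was tested by a modified Franzblau method. Samples were serially diluted in 20% DMSO/saline, run in duplicate, and inocula were adjusted by OD630. […] IC50 is 50% growth inhibition; MIC is the lowest concentration with no detectable growth.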

Escherichia coli = experiment: Antimicrobial activity against Escherichia coli ATCC 35218 by CLSI method; assay type: functional, organism-based
Cryptococcus neoformans = experiment: Antimicrobial activity against Cryptococcus neoformans ATCC 90113 by CLSI method; assay type: functional, organism-based
PC-3 = experiment: Cytotoxicity against human PC3 cells by sulforhodamine B assay; assay type: functional; conditions: for GI50: read-out: GI50
Method in brief: (§1)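 NCI Developmental Therapeutics Program 60-cell-line human tumor panel screen, run at NCI. A single-concentration pre-screen was followed by a five-concentration dose-response in 10-fold steps. GI50 is the concentration that reduces growth of treated cells to half that of untreated control cells. TGI is the concentration that completely halts growth.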

Pseudomonas aeruginosa = experiment: Antimicrobial activity against Pseudomonas aeruginosa ATCC 27853 by CLSI method; assay type: functional, organism-based
[2] = Acute toxicity in iv dosed mouse assessed as mortality; conditions: in vivo
Staphylococcus aureus = experiment: Antimicrobial activity against methicillin-resistant Staphylococcus aureus ATCC 43300 by CLSI method; assay type: functional, organism-based
Aspergillus fumigatus = experiment: Antimicrobial activity against Aspergillus fumigatus ATCC 90906 by CLSI method; assay type: functional, organism-based
Candida albicans = experiment: Antimicrobial activity against Candida albicans ATCC 90028 by CLSI method; assay type: functional, organism-based
Fusarium sp. = experiment: Antimicrobial activity against Fusarium sp. by CLSI method; assay type: functional, organism-based
HCC 2998 = experiment: Cytotoxicity against human HCC2998 cells by sulforhodamine B assay; assay type: functional; conditions: read-out: GI50
Method in brief: (§2)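 Run by the NCI Developmental Therapeutics Program on its 60-line human tumour cell panel using the standard procedure. Compounds went through a single-concentration prescreen first, and those active by NCI criteria went on to a five-concentration growth-inhibition test. GI50 is the concentration that cuts growth of treated cells to half that of untreated control cells.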

KM12 = experiment: Cytotoxicity against human KM12 cells by sulforhodamine B assay; assay type: functional; conditions: read-out: GI50; method in brief: as §1
HT-29 = experiment: Cytotoxicity against human HT-29 cells by sulforhodamine B assay; assay type: functional; conditions: read-out: GI50; method in brief: as §2
SNB-75 = experiment: Cytotoxicity against human SNB75 cells by sulforhodamine B assay; assay type: functional; conditions: read-out: GI50; method in brief: as §1
COLO 205 = experiment: Cytotoxicity against human COLO205 cells by sulforhodamine B assay; assay type: functional; conditions: read-out: GI50
Method in brief: (§3)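 Run at NCI in the DTP 60-cell-line human tumor panel by standard procedure. Compounds were first screened at a single concentration, then tested at five tenfold-spaced concentrations. GI50 is the concentration reducing treated-cell growth to half that of untreated controls; TGI is the concentration completely halting growth.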

A549 = experiment: Cytotoxicity against human A549 cells by sulforhodamine B assay; assay type: functional; conditions: read-out: GI50; method in brief: as §3
NCI-H322M = experiment: Cytotoxicity against human NCI-H322M cells by sulforhodamine B assay; assay type: functional; conditions: read-out: GI50; method in brief: as §1
SK-OV-3 = experiment: Cytotoxicity against human SKOV3 cells by sulforhodamine B assay; assay type: functional; conditions: read-out: GI50; method in brief: as §1
Hs-578T = experiment: Cytotoxicity against human Hs578T cells by sulforhodamine B assay; assay type: functional; method in brief: as §1
UACC-257 = experiment: Cytotoxicity against human UACC257 cells by sulforhodamine B assay; assay type: functional; conditions: read-out: GI50; method in brief: as §1
RPMI-8226 = experiment: Cytotoxicity against human RPMI8226 cells by sulforhodamine B assay; assay type: functional; conditions: read-out: GI50; method in brief: as §1
DU-145 = experiment: Cytotoxicity against human DU145 cells by sulforhodamine B assay; assay type: functional; conditions: read-out: GI50; method in brief: as §2

O=C(O)c1cn(C2CC2)c2cc(N3CCNCC3)c(F)cc2c1=O [CIPROFLOXACIN]
MBC [1]: > 1 µM | MIC [1]: 1 µM (≈ 0.331 µg/mL)

C/C=C1\NC(=O)[C@H](Cc2ccccc2)NC(=O)[C@@H](C(C)C)NC(=O)[C@@H]([C@H](C)CC)NC(=O)[C@H](NC(=O)[C@H](NC(=O)[C@H](CCCN)NC(=O)[C@H]2CCCN2C(=O)[C@H](NC(=O)[C@@H](NC(=O)[C@@H](NC(=O)[C@H](NC(=O)CCCC(C)C)C(C)C)[C@@H](C)O)C(C)C)C(C)C)[C@H](C)CC)[C@H](C)OC(=O)[C@H](C(C)C)NC1=O [KAHALALIDE F]
Activity (Escherichia coli): inactive | MFC (Cryptococcus neoformans): 5 µM (≈ 7.39 µg/mL) | MIC (Cryptococcus neoformans): 5 µM (≈ 7.39 µg/mL) | IC50 [1]: > 20000 nM | MBC [1]: > 20 µM | MIC [1]: > 20 µM | GI50 (PC-3): 170 nM | Activity (Pseudomonas aeruginosa): inactive | MTD [2]: 0.28 mg/kg | Activity (Staphylococcus aureus): inactive | MFC (Aspergillus fumigatus): 20 µM (≈ 29.6 µg/mL) | MIC (Aspergillus fumigatus): 10 µM (≈ 14.8 µg/mL) | MFC (Candida albicans): 20 µM (≈ 29.6 µg/mL) | MIC (Candida albicans): 10 µM (≈ 14.8 µg/mL) | Activity (Fusarium sp.): Active

C[C@@H]1[C@H](O)[C@@H](C)/C=C/C=C/C=C/C=C/C=C/C=C/C=C/[C@H](O[C@@H]2O[C@H](C)[C@@H](O)[C@H](N)[C@@H]2O)C[C@@H]2O[C@](O)(C[C@@H](O)C[C@@H](O)[C@H](O)CC[C@@H](O)C[C@@H](O)CC(=O)O[C@H]1C)C[C@H](O)[C@H]2C(=O)O [AMPHOTERICIN B]
MFC (Cryptococcus neoformans): 0.06 µM (≈ 0.0554 µg/mL) | MIC (Cryptococcus neoformans): 0.016 µM (≈ 0.0148 µg/mL) | MFC (Aspergillus fumigatus): 2.5 µM (≈ 2.31 µg/mL) | MIC (Aspergillus fumigatus): 2.5 µM (≈ 2.31 µg/mL) | IC50 (Candida albicans): 250 nM | MFC (Candida albicans): 1.25 µM (≈ 1.16 µg/mL) | MIC (Candida albicans): 0.625 µM (≈ 0.578 µg/mL)

CC(=O)O[C@H]1C(=O)[C@@]2(C)[C@H]([C@H](OC(=O)c3ccccc3)[C@]3(O)C[C@H](OC(=O)[C@H](O)[C@@H](NC(=O)c4ccccc4)c4ccccc4)C(C)=C1C3(C)C)[C@]1(OC(C)=O)CO[C@@H]1C[C@@H]2O [PACLITAXEL]
GI50 (HCC 2998): 3 nM | GI50 (KM12): 4 nM | GI50 (HT-29): 2 nM | GI50 (SNB-75): 4 nM | GI50 (COLO 205): 3 nM | GI50 (A549): 4 nM | GI50 (NCI-H322M): 13 nM | GI50 (SK-OV-3): 8 nM | GI50 (Hs-578T; read-out: GI50): 3 nM | TGI (Hs-578T; read-out: TGI): 100 nM | GI50 (PC-3): 4 nM | TGI (PC-3; read-out: TGI): 10000 nM | GI50 (UACC-257): 40 nM | GI50 (RPMI-8226): 2 nM | GI50 (DU-145): 5 nM
